Test results: ChEMBL document CHEMBL1158613, “Novel trivalent anti-influenza reagent” (Bioorg Med Chem Lett, 2010)
The source made the active and inactive calls. The rule behind the calls is not given here.

Tests used:
[1] = tested on: Influenza A virus; test: Antiviral activity against Influenza A/PR/8/1934 (H1N1) infected in MDCK cells assessed as of viral plaque formation at 4 degC relative to control; type: functional, A/Puerto Rico/8/1934(H1N1)
Summary of the method: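 Plaque reduction assay in MDCK cells infected with A/PR/8/1934 (H1N1), with compound at 400 μM during virus adsorption at 4 °C. Plaques were counted and expressed as a percentage of the virus-only control. Uninoculated cells served as the no-virus control. Single concentration only, with no dose range.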

[2] = Aqueous solubility of the compound; type: physicochemical; details: buffer
[3] = tested on: Influenza A virus; test: Antiviral activity against Influenza A/PR/8/1934 (H1N1) infected in MDCK cells assessed as viral plaque formation at 35 degC relative to control; type: functional, A/Puerto Rico/8/1934(H1N1)
Summary of the method: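 Plaque reduction assay in MDCK cells with A/PR/8/1934 (H1N1), with compound at 400 μM present during virus adsorption at 35 °C. The plaque count is given as a percentage of plaques in the virus-only control, and uninoculated cells were the blank. A single concentration was tested.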

[4] = tested on: Influenza A virus; test: Inhibition of Influenza A/PR/8/1934 (H1N1)-induced hemagglutinination of chicken RBC; type: functional, organism-based; details: A/Puerto Rico/8/1934(H1N1)

For `NC(CCC(=O)NCCCCCCO[C@@H]1O[C@H](CO)[C@@H](O[C@@H]2O[C@H](CO)[C@H](O)[C@H](O)[C@H]2O)[C@@H](O)[C@H]1O)C(=O)NCCOCCOCCOc1ccc(C(c2ccc(OCCOCCOCCNC(=O)C(N)CCC(=O)NCCCCCCO[C@@H]3O[C@H](CO)[C@@H](O[C@@H]4O[C@H](CO)[C@H](O)[C@H](O)[C@H]4O)[C@@H](O)[C@H]3O)cc2)c2ccc(OCCOCCOCCNC(=O)C(N)CCC(=O)NCCCCCCO[C@@H]3O[C@H](CO)[C@@H](O[C@@H]4O[C@H](CO)[C@H](O)[C@H](O)[C@H]4O)[C@@H](O)[C@H]3O)cc2)cc1` (some centres undefined), the Activity [1] was 72.4%, the solubility [2] was “Soluble” and the Activity [3] was 77.1%.

In the case of `CC(=O)N[C@H]1[C@@H]([C@@H](O)[C@H](O)CO)O[C@](O[C@H]2[C@@H](O)[C@@H](CO)O[C@@H](O[C@H]3[C@@H](O)[C@@H](O)[C@H](OCCCCCCNC(=O)CCC(N)C(=O)NCCOCCOCCC(=O)Nc4ccc(C(c5ccc(NC(=O)CCOCCOCCNC(=O)C(N)CCC(=O)NCCCCCCO[C@@H]6O[C@H](CO)[C@@H](O[C@@H]7O[C@H](CO)[C@H](O)[C@H](O[C@@]8(C(=O)O)C[C@H](O)[C@@H](NC(C)=O)[C@@H]([C@@H](O)[C@H](O)CO)O8)[C@H]7O)[C@@H](O)[C@H]6O)cc5)c5ccc(NC(=O)CCOCCOCCNC(=O)C(N)CCC(=O)NCCCCCCO[C@@H]6O[C@H](CO)[C@@H](O[C@@H]7O[C@H](CO)[C@H](O)[C@H](O[C@@]8(C(=O)O)C[C@H](O)[C@@H](NC(C)=O)[C@@H]([C@@H](O)[C@H](O)CO)O8)[C@H]7O)[C@@H](O)[C@H]6O)cc5)cc4)O[C@@H]3CO)[C@@H]2O)(C(=O)O)C[C@@H]1O` (some centres undefined), the Activity [1] is reported as 67.2%, the solubility [2] is reported as “Soluble” and the Activity [3] is reported as 56.6%. For the same compound, the inhibition [4] was “inactive”.

For `NC(CCC(=O)NCCCCCCO[C@@H]1O[C@H](CO)[C@@H](O[C@@H]2O[C@H](CO)[C@H](O)[C@H](O)[C@H]2O)[C@@H](O)[C@H]1O)C(=O)NCCOCCOCCC(=O)Nc1ccc(C(c2ccc(NC(=O)CCOCCOCCNC(=O)C(N)CCC(=O)NCCCCCCO[C@@H]3O[C@H](CO)[C@@H](O[C@@H]4O[C@H](CO)[C@H](O)[C@H](O)[C@H]4O)[C@@H](O)[C@H]3O)cc2)c2ccc(NC(=O)CCOCCOCCNC(=O)C(N)CCC(=O)NCCCCCCO[C@@H]3O[C@H](CO)[C@@H](O[C@@H]4O[C@H](CO)[C@H](O)[C@H](O)[C@H]4O)[C@@H](O)[C@H]3O)cc2)cc1` (some centres undefined), the Activity [1] was 100%, the solubility [2] was “Soluble” and the Activity [3] was 100%.

With `CC(=O)N[C@H]1[C@@H]([C@@H](O)[C@H](O)CO)O[C@](O[C@H]2[C@@H](O)[C@@H](CO)O[C@@H](O[C@H]3[C@@H](O)[C@@H](O)[C@H](OCCCCCCNC(=O)CCC(N)C(=O)NCCOCCOCCOc4ccc(C(c5ccc(OCCOCCOCCNC(=O)C(N)CCC(=O)NCCCCCCO[C@@H]6O[C@H](CO)[C@@H](O[C@@H]7O[C@H](CO)[C@H](O)[C@H](O[C@@]8(C(=O)O)C[C@H](O)[C@@H](NC(C)=O)[C@@H]([C@@H](O)[C@H](O)CO)O8)[C@H]7O)[C@@H](O)[C@H]6O)cc5)c5ccc(OCCOCCOCCNC(=O)C(N)CCC(=O)NCCCCCCO[C@@H]6O[C@H](CO)[C@@H](O[C@@H]7O[C@H](CO)[C@H](O)[C@H](O[C@@]8(C(=O)O)C[C@H](O)[C@@H](NC(C)=O)[C@@H]([C@@H](O)[C@H](O)CO)O8)[C@H]7O)[C@@H](O)[C@H]6O)cc5)cc4)O[C@@H]3CO)[C@@H]2O)(C(=O)O)C[C@@H]1O` (some centres undefined) the Activity [1] was 15.5%, the solubility [2] was “Soluble” and the Activity [3] was 45.6%. For the same compound, the inhibition [4] was “inactive”.
